Experimental data taken from ChEMBL document CHEMBL3808288, “Identification and in Vivo Evaluation of Liver X Receptor β-Selective Agonists for the Potential Treatment of Alzheimer's Disease” (J Med Chem, 2016).
≈ marks a conversion by molar mass, not a printed value.

How the values were obtained:
[1] = molecular target: T1, Oxysterols receptor LXR-beta (Homo sapiens) (UniProt P55055); assay: Agonist activity at GST-tagged LXRbeta-LBD (unknown origin) by LanthaScreen TR-FRET liver X receptor coactivator assay relative to T1317
T1 sequence (whole entry): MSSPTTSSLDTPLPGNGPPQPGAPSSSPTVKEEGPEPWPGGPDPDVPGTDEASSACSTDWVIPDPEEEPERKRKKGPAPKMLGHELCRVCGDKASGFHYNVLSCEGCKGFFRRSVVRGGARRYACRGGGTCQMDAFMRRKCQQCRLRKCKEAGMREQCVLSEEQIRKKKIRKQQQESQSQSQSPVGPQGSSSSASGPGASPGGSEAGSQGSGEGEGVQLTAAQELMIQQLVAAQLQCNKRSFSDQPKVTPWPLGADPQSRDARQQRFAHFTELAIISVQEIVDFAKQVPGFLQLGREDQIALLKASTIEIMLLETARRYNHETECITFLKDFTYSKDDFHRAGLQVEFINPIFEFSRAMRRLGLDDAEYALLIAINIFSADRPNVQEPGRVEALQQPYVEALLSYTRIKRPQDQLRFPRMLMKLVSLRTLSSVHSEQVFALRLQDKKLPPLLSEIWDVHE
In short: (§1)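 Cofactor recruitment assay using the ligand binding domains of LXRβ or LXRα. The read-out was EC50 and Emax, with Emax relative to a full agonist control.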

[2] = molecular target: T2, Oxysterols receptor LXR-alpha (Homo sapiens) (UniProt Q13133); assay: Agonist activity at GST-tagged LXRalpha-LBD (unknown origin) by LanthaScreen TR-FRET liver X receptor coactivator assay T1317; in short: as §1
T2 sequence (whole entry): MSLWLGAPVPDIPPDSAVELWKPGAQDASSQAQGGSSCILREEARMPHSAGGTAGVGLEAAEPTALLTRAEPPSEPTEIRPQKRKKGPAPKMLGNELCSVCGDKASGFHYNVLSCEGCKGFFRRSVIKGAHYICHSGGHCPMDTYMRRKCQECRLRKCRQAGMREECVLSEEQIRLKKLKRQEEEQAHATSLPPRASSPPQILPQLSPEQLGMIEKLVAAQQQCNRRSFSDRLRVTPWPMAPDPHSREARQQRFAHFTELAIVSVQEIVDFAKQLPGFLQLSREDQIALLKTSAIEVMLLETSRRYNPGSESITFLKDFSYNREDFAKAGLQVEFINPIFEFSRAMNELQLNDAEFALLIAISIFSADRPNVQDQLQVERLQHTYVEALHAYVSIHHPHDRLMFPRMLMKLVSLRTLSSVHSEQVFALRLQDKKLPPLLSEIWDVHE

[3] = molecular target: T3, Oxysterols receptor LXR-alpha (Homo sapiens, UniProt Q13133); assay: Agonist activity at GST-tagged LXRalpha-LBD (unknown origin) by LanthaScreen TR-FRET liver X receptor coactivator assay; in short: as §1
T3 sequence (Q13133 whole entry): T2 sequence (whole entry)

[4] = molecular target: T4, Oxysterols receptor LXR-beta (Homo sapiens, UniProt P55055); assay: Agonist activity at GST-tagged LXRbeta-LBD (unknown origin) by LanthaScreen TR-FRET liver X receptor coactivator assay; in short: as §1
T4 sequence (P55055 whole entry): T1 sequence (whole entry)

[5] = molecular target: T2, Oxysterols receptor LXR-alpha (Homo sapiens); assay: (§2) Agonist activity at LXRalpha (unknown origin) expressed in human HepG2 cells co-expressing ABCA1 promoter measured after 48 hrs by cell-based transactivation assay
[6] = molecular target: T3, Oxysterols receptor LXR-alpha; assay: as §2
[7] = Solubility of the compound at pH 2; assay type: physicochemical; settings: buffer
[8] = molecular target: T1, Oxysterols receptor LXR-beta (Homo sapiens); assay: (§3) Agonist activity at LXRbeta (unknown origin) expressed in human H4 cells co-expressing ABCA1 promoter measured after 48 hrs by cell-based transactivation assay
[9] = molecular target: T4, Oxysterols receptor LXR-beta; assay: as §3

- Emax [1]: 67%
- Emax [2]: 62%
- EC50 [3]: 41 nM
- EC50 [4]: 8 nM
- Emax [5]: 66%
- EC50 [6]: 45 nM
- solubility [7]: 3 µM (≈ 1.72 µg/mL)
- Emax [8]: 64%
- EC50 [9]: 7 nM
Compound: CN(C)C(=O)c1ccc(-c2cnc(N3CCN(C(=O)[C@](O)(c4ccccc4)C(F)(F)F)CC3)c(C#N)c2)cc1Cl
